From publication PMC9291769 (Chemmedchem, 2021) come the findings set out here.

A short description of data set [1]: MTT cell viability assay. The class given is cell-based, human. Particulars: human, A375 cells, Cell viability [%] @ 10 μM±SD. In outline: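 A375 cells were kept in high-glucose DMEM with 10% heat-inactivated FBS, 2 mM L-glutamine and pen/strep. Cells were seeded at 0.5×10^5/well and exposed to 10 µM test compound for 48 h at 37 °C, 5% CO₂, then given MTT. Viability = 100(x−y)/(z−y), where x, y and z are absorbance of treated, resting and untreated cells. Mean ± SD, ≥3 experiments in triplicate.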
A general note: Formazan colour is commonly taken as a measure of viable cells.

In data set [2] the target is IDO1 (Homo sapiens, UniProt P14902). Nature of the data set: Cellular IDO1 inhibition. The class given is cell-based. The note with it: IC50±SD [μM], A375 cell line, IFN-γ, 48 h. Summed up: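 A375 cells (0.5×10^5/well) were grown overnight, then given test compound (serial dilutions 0.01–30 µM, or single 10 µM) with human IFN-γ (500 U/mL final) and 0.1% DMSO for 48 h. Medium was deproteinized with 20% CCl₃COOH. L-Kyn was quantified by C18 HPLC at 330 nm against a calibration curve; % inhibition was taken versus basal levels. IC50s came from concentration-response curves, ≥3 experiments in triplicate.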

The nature of data set [3]: In vitro metabolic stability in rat liver S9 fraction. The note with it: rat liver S9 with NADPH, 5 μM substrate, 37 °C. In kind it is in vitro ADME. Summed up: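 Pooled male Sprague Dawley rat liver S9 (1.5 mg/mL final protein) was used in 50 mM Tris pH 7.4 with 3.3 mM MgCl₂, 1.3 mM β-NADP, 3.3 mM glucose 6-phosphate, 0.4 U/mL G6PDH and 1% acetonitrile. Test compound was 5 µM, shaken 60 min at 37 °C. Controls lacked S9 or cofactors. Reactions were stopped with ice-cold acetonitrile and centrifuged; residual substrate was measured.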

Data set [4] concerns CYP (aminopyrine N-demethylase activity). Kind of data set: CYP inhibition: aminopyrine N-demethylase assay in rat liver microsomes. In kind it is in vitro ADME. The note with it: rat liver microsomes, 1, 10 and 100 μM. Summed up:
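Aminopyrine N-demethylation by rat liver microsomes, with inhibition read as the […] after aminopyrine incubation. Ketoconazole served as the reference CYP inhibitor.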
(Liver microsomes are vesicles of endoplasmic reticulum, rich in cytochrome P450 enzymes.)

For data set [5], the target named is TDO (P1.TDO) (Homo sapiens, UniProt P48775). Kind of data set: IDO1 and TDO selectivity assay, P1.TDO cells. The class given is cell-based. The note with it: 10 μM, 16 h. In outline:
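Mouse mastocytoma P815-derived P1.HTR cells, stably electroporated with a human TDO plasmid and selected in puromycin, grown in IMDM with 1 mM glutamine and penicillin/streptomycin, used at ≤10th passage. Cells incubated 16 h with 10 μM test compound; DMSO vehicle as control. Supernatant L-Kyn measured by HPLC-UV (C18 column) against a calibration curve, detection limit 0.05 μM. Triplicate.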

TDO (P1.TDO), sequence (P48775 whole entry): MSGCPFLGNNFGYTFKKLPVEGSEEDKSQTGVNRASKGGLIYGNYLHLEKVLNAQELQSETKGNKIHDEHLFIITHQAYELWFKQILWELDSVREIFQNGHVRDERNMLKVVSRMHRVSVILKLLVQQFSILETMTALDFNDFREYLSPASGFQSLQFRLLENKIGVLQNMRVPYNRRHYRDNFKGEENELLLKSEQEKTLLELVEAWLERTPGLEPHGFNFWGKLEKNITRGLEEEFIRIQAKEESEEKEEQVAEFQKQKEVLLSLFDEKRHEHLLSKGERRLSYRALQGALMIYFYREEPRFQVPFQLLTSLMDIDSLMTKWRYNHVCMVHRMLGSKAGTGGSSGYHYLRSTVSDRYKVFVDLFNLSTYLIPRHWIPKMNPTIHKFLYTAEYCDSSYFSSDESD
IDO1, sequence (P14902 whole entry): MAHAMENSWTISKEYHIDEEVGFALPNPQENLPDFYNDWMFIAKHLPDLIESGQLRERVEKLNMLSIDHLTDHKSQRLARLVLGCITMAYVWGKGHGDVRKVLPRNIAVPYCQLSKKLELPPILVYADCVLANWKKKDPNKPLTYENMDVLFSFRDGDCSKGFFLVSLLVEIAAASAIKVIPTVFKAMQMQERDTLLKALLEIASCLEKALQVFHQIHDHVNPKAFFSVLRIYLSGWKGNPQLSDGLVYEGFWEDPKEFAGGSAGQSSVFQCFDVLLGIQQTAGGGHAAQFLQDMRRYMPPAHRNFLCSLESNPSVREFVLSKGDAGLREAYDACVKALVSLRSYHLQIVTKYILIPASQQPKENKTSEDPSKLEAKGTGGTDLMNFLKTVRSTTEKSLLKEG

The viability is a read-out of living cells in per cent, often relative to untreated cells. Lower therefore signals a greater loss of cells. A word on the IC50: it is the concentration needed to halve the response being measured. `COc1ccc(-c2ccc(F)c(C(=O)NCc3nnc4ccc5ccccc5n34)c2)cc1` [Compound 40, N‐([1,2,4]triazolo[4,3‐a]quinolin‐1‐ylmethyl)‐4‐fluoro‐4′‐methoxy‐[1,1′‐biphenyl]‐3‐carboxamide] returned a viability at 48 h, 10 μM in data set [1] of 97 ± 3.8%. In data set [2], this compound showed an IC50 of 3.4 ± 0.3 µM. Besides, the “Residual peak area after RLS9 incubation (60 min)” value (“Residual peak area” for short) in data set [3] is reported as “higher than 99%”.

Regarding `CC(=O)N1CCN(c2ccc(OCC3COC(Cn4ccnc4)(c4ccc(Cl)cc4Cl)O3)cc2)CC1` (centres unmarked) [ketoconazole, reference compound], the “CYP inhibition (aminopyrine N-demethylase activity)” value (“CYP inhibition” for short) in data set [4] was “strong inhibition of CYP”. `O=C(NCc1nnc2ccc3ccccc3n12)c1ccc(O)c(Br)c1` [Compound 38, N‐([1,2,4]Triazolo[4,3‐a]quinolin‐1‐ylmethyl)‐3‐bromo‐4‐hydroxybenzamide] showed a viability at 48 h, 10 μM in data set [1] of 95 ± 7.1%. The compound further registered a half-maximal inhibitory concentration (IC50) in data set [2] of 0.9 ± 0.02 µM. For the same compound, in data set [5], the “Kyn levels in P1.TDO cells” value is listed as “not able to induce a reduction of Kyn levels in P1.TDO”. In data set [4], the “CYP inhibition” value is “did not significantly inhibit CYP at the tested concentrations”. Compound `COc1cc(C)c(C(=O)NCc2nnc3ccc(C(F)(F)F)cn23)c(C)c1` [Compound 17, 4‐Methoxy‐2,6‐dimethyl‐N‐((6‐(trifluoromethyl)‐[1,2,4]triazolo[4,3‐a]pyridin‐3‐yl)methyl)benzamide] displayed a viability at 48 h, 10 μM in data set [1] of 89 ± 9.2%. In the case of `O=C(NCc1cccc2ccccc12)c1cccc2cn[nH]c12` [Compound 44, N‐(Naphthalen‐1‐ylmethyl)‐1H‐indazole‐7‐carboxamide], the viability at 48 h, 10 μM in data set [1] came to 99 ± 1%. Same read-out and setting: the same measure for `O=C(NCc1nnc2ccc(C(F)(F)F)cn12)c1cc(Br)c(O)cc1O` [Compound 13, 5‐Bromo‐2,4‐dihydroxy‐N‐((6‐(trifluoromethyl)‐[1,2,4]triazolo[4,3‐a]pyridin‐3‐yl)methyl)benzamide]: 94 ± 2.8%; for `COc1ccc(-c2ccc(F)c(C(=O)NCc3nnc4ccc(C(F)(F)F)cn34)c2)cc1` [Compound 21, 4‐Fluoro‐4′‐methoxy‐N‐((6‐(trifluoromethyl)‐[1,2,4]triazolo[4,3‐a]pyridin‐3‐yl)methyl)‐[1,1′‐biphenyl]‐3‐carboxamide]: 78 ± 4.2%; for `COc1ccc(-c2ccc(F)c(C(=O)NCc3nnc4ccc(Cl)cn34)c2)cc1OC` [Compound 32, N‐((6‐Chloro‐[1,2,4]triazolo[4,3‐a]pyridin‐3‐yl)methyl)‐4‐fluoro‐3′,4′‐dimethoxy‐[1,1′‐biphenyl]‐3‐carboxamide]: 98 ± 9.3%. Regarding `COc1ccc(-c2ccc(F)c(C(=O)NCc3nnc4ccc(C(F)(F)F)cn34)c2)cc1OC` [Compound 25, 4‐Fluoro‐3′,4′‐dimethoxy‐N‐((6‐(trifluoromethyl)‐[1,2,4]triazolo[4,3‐a]pyridin‐3‐yl)methyl)‐[1,1′‐biphenyl]‐3‐carboxamide], in data set [1], the viability at 48 h, 10 μM was found to be 94 ± 2.1%. Besides, in data set [2], the midpoint of inhibition, the IC50, lay at 1.4 ± 0.5 µM. Also, in data set [5], the “Kyn levels in P1.TDO cells” value was “not able to induce a reduction of Kyn levels in P1.TDO”. In addition, the “Residual peak area” value in data set [3] is reported as “higher than 99%”. Moreover, in data set [4], the “CYP inhibition” value is “low inhibition at 10 and 100 μM”. In the case of `Cc1ccccc1-c1ccc(F)c(C(=O)NCc2nnc3ccc(C(F)(F)F)cn23)c1` [Compound 20, 4‐Fluoro‐2′‐methyl‐N‐((6‐(trifluoromethyl)‐[1,2,4]triazolo[4,3‐a]pyridin‐3‐yl)methyl)‐[1,1′‐biphenyl]‐3‐carboxamide], in data set [1], the viability at 48 h, 10 μM was found to be 100%. On to `Cc1ccc(-c2cccc(C(=O)NCc3nnc4ccc(C(F)(F)F)cn34)c2)cc1` [Compound 22, 4′‐Methyl‐N‐((6‐(trifluoromethyl)‐[1,2,4]triazolo[4,3‐a]pyridin‐3‐yl)methyl)‐[1,1′‐biphenyl]‐3‐carboxamide], for which the viability at 48 h, 10 μM in data set [1] is 93 ± 9.8%. Consider `O=C(NCc1nnc2ccc(C(F)(F)F)cn12)c1cc(-c2ccc(F)cc2)ccc1F` [Compound 18, 4,4′‐Difluoro‐N‐((6‐(trifluoromethyl)‐[1,2,4]triazolo[4,3‐a]pyridin‐3‐yl)methyl)‐[1,1′‐biphenyl]‐3‐carboxamide], for which the viability at 48 h, 10 μM in data set [1] amounted to 88 ± 16.8%. Still for that read-out and setting: the same measure for `O=C(NCc1nnc2ccc(C(F)(F)F)cn12)c1c(F)ccc(Cl)c1Cl` [Compound 15, 2,3‐Dichloro‐6‐fluoro‐N‐((6‐(trifluoromethyl)‐[1,2,4]triazolo[4,3‐a]pyridin‐3‐yl)methyl)benzamide]: 100 ± 0.7%; for `O=C(NCc1nnc2ccc(Cl)cn12)c1cccc2cn[nH]c12` [Compound 30, N‐((6‐Chloro‐[1,2,4]triazolo[4,3‐a]pyridin‐3‐yl)methyl)‐1H‐indazole‐7‐carboxamide]: 98 ± 7.4%. With `N#Cc1ccc(-c2ccc(F)c(C(=O)NCc3nnc4ccc(C(F)(F)F)cn34)c2)cc1` [Compound 19, 4′‐Cyano‐4‐fluoro‐N‐((6‐(trifluoromethyl)‐[1,2,4]triazolo[4,3‐a]pyridin‐3‐yl)methyl)‐[1,1′‐biphenyl]‐3‐carboxamide], the viability at 48 h, 10 μM in data set [1] is 97 ± 2.1%.

As to `COc1cc(C)c(C(=O)NCc2nnc3ccc4ccccc4n23)c(C)c1` [Compound 39, N‐([1,2,4]Triazolo[4,3‐a]quinolin‐1‐ylmethyl)‐4‐methoxy‐2,6‐dimethylbenzamide], the viability at 48 h, 10 μM in data set [1] stood at 94 ± 6.3%. The same compound returned an IC50 in data set [2] of 1.8 ± 0.2 µM. Moreover, the “Kyn levels in P1.TDO cells” value in data set [5] was “not able to induce a reduction of Kyn levels in P1.TDO”. The “Residual peak area” value in data set [3] was “higher than 99%”. `O=C(NCc1nnc2ccccn12)c1cccc2cn[nH]c12` [Compound 42, N‐([1,2,4]Triazolo[4,3‐a]pyridin‐3‐ylmethyl)‐1H‐indazole‐7‐carboxamide]: in data set [1], the viability at 48 h, 10 μM came to 100%. As for `Cc1ccc(-c2ccc(F)c(C(=O)NCc3nnc4ccc(C(F)(F)F)cn34)c2)cc1C` [Compound 24, 4‐Fluoro‐3′,4′‐dimethyl‐N‐((6‐(trifluoromethyl)‐[1,2,4]triazolo[4,3‐a]pyridin‐3‐yl)methyl)‐[1,1′‐biphenyl]‐3‐carboxamide], the viability at 48 h, 10 μM in data set [1] amounted to 95 ± 7.2%. The same compound had a concentration for half-maximal inhibition (IC50) in data set [2] of 2 ± 0.3 µM. The “Kyn levels in P1.TDO cells” value in data set [5] is “not able to induce a reduction of Kyn levels in P1.TDO”. In addition, in data set [3], the “Residual peak area” value is listed as “higher than 99%”.

`O=C(NCc1nnc2ccc3ccccc3n12)c1cccc2cn[nH]c12` [Compound 37, N‐([1,2,4]Triazolo[4,3‐a]quinolin‐1‐ylmethyl)‐1H‐indazole‐7‐carboxamide] returned a viability at 48 h, 10 μM in data set [1] of 100 ± 4.1%. For the same compound, the concentration for half-maximal inhibition (IC50) in data set [2] amounted to 6.9 ± 0.8 µM.

In data set [1], `Cc1ccc(Br)c(C)c1C(=O)NCc1nnc2ccc(C(F)(F)F)cn12` [Compound 14, 3‐Bromo‐2,6‐dimethyl‐N‐((6‐(trifluoromethyl)‐[1,2,4]triazolo[4,3‐a]pyridin‐3‐yl)methyl)benzamide] displayed a viability at 48 h, 10 μM of 100%. The same measure, in the same setting: the same measure for `COc1cc(F)c(C(=O)NCc2nnc3ccc(C(F)(F)F)cn23)c(F)c1` [Compound 16, 2,6‐Difluoro‐4‐methoxy‐N‐((6‐(trifluoromethyl)‐[1,2,4]triazolo[4,3‐a]pyridin‐3‐yl)methyl)benzamide]: 100 ± 5.2%; for `O=C(NCc1nnc2ccc(C(F)(F)F)cn12)c1ccc(O)c(Br)c1` [Compound 12, 3‐Bromo‐4‐hydroxy‐N‐((6‐(trifluoromethyl)‐[1,2,4]triazolo[4,3‐a]pyridin‐3‐yl)methyl)benzamide]: 92 ± 12%.
